How the values were obtained:
Rattus norvegicus = species on record: Rattus norvegicus; assay: Ability to block apomorphine-induced stereotypy in rats.; assay type: functional
Outline: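 Male Wistar rats (150–250 g), 6–10 per dose group, given distilled water or test drug ip; apomorphine 1.5 mg/kg sc 50 min later. Rats were placed singly in cages and scored 10 min afterwards for continuous stereotyped licking or sniffing. Inhibition was the number of animals protected versus controls. ED50 was obtained by probit analysis.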

Mus musculus = species on record: Mus musculus; assay: Ability to inhibit apomorphine-induced climbing behavior in mice.; assay type: functional
Outline: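 Male CD-1 mice (18–30 g) were adapted for 1 h in wire-mesh cages, 8 per dose group. Distilled water or drug was given ip 30 or 60 min before apomorphine 1.5 mg/kg sc.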

[1] = molecular target: Serotonin 2 (5-HT2) receptor (Rattus norvegicus, UniProt P30994+P08909+P14842); assay: Affinity for 5-hydroxytryptamine 2 receptor binding sites by its ability to displace [3H]spiperone from rat frontal cortex.

Structure (SMILES) | ED50 (Rattus norvegicus) [mg/kg] | ED50 (Mus musculus) [mg/kg] | IC50 [1] [nM]
CC(=O)c1ccc2c(c1)OCC(CCN1CCC(c3noc4cc(F)ccc34)CC1)O2 (stereo unspecified) | > 80 | 13.7 | 91
CC(=O)c1ccc(OCCCN2CCC(c3noc4cc(F)ccc34)CC2)c(N(C)C)c1 | 4.3 | 0.15 | 16
CNc1ccccc1OCCCN1CCC(c2noc3cc(F)ccc23)CC1 | 22.3 | 0.81 | 17
COc1cc2cc[nH]c2cc1OCCCN1CCC(c2noc3cc(F)ccc23)CC1 | 8.6 | 2.7 | 3.2
CC(=O)c1cccc(OCCCN2CCC(c3noc4cc(F)ccc34)CC2)c1 | 6.4 | 0.39 | 63
CCC(=O)c1ccc(OCCCN2CCC(c3noc4cc(F)ccc34)CC2)c(OC)c1 | > 20 | 0.77 | 11
COc1cc(C(C)=O)ccc1OCCCCN1CCC(c2noc3cc(Cl)ccc23)CC1 | 9.7 | 2.4 | 143
COc1cc(C(=O)c2ccccc2)ccc1OCCCN1CCC(c2noc3cc(F)ccc23)CC1 | > 80 | 18.1 | 241
CC(O)c1ccc(OCCCN2CCC(c3noc4cc(F)ccc34)CC2)c(O)c1 (stereo unspecified) | 3.6 | 0.058 | 53
COc1cc(Br)ccc1OCCCN1CCC(c2noc3cc(F)ccc23)CC1 | 15.3 | 1.6 | 49
CNc1cc(C(C)=O)ccc1OCCCN1CCC(c2noc3cc(F)ccc23)CC1 | 47.6 | 0.15 | 42
CC(=O)c1ccc(OCCCN2CCC(c3noc4cc(F)ccc34)CC2)cc1 | 5.7 | 0.84 | 5.5
CCCCC(=O)c1ccc(OCCCN2CCC(c3noc4cc(F)ccc34)CC2)c(OC)c1 | 16.9 | 0.78 | 89
COc1cc(C(C)=O)ccc1OCCN1CCC(c2noc3cc(Cl)ccc23)CC1 |  | > 20 | 45
COc1cc(OCCCN2CCC(c3noc4cc(F)ccc34)CC2)ccc1C(C)=O | 8.2 | 0.28 | 23
CC(=O)c1ccc(OCCCN2CCC(c3noc4cc(F)ccc34)CC2)c(O)c1 | 0.7 | 0.054 | 2.9
COc1cc(C(=O)C(F)(F)F)ccc1OCCCN1CCC(c2noc3cc(F)ccc23)CC1 | > 20 | 2.2 | 38
CC(=O)Nc1cc(C(C)=O)ccc1OCCCN1CCC(c2noc3cc(F)ccc23)CC1 | 21.1 | 0.049 | 20
COc1cc(C(C)O)ccc1OCCCN1CCC(c2noc3cc(F)ccc23)CC1 (stereo unspecified) | 22.7 | 0.12 | 22
COc1cc(C(C)=O)cc(OC)c1OCCCN1CCC(c2noc3cc(F)ccc23)CC1 | 13.6 | 0.72 | < 10
COc1cc(C(=O)N(C)C)ccc1OCCCN1CCC(c2noc3cc(F)ccc23)CC1 | 26.7 | 0.72 | 5.2
COc1ccc(NC(C)=O)cc1OCCCN1CCC(c2noc3cc(F)ccc23)CC1 | 30.1 | 0.6 | 3.8
CC(=O)c1cc(C)ccc1OCCCN1CCC(c2noc3cc(F)ccc23)CC1 | 25.1 | 5.6 | 153
COc1cc(C#N)ccc1OCCCN1CCC(c2noc3cc(F)ccc23)CC1 | 15.7 | 1 | 45

Structure (SMILES) | ED50 (Rattus norvegicus) [mg/kg] | ED50 (Mus musculus) [mg/kg] | IC50 [1] [nM]
CCc1ccc(OCCCN2CCC(c3noc4cc(F)ccc34)CC2)c(OC)c1 | 9.5 | 0.18 | 16
COc1cc(C(C)=O)ccc1OCCCN1CCC(c2noc3ccc(F)cc23)CC1 | > 80 | 5.2 | 122
Nc1ccccc1OCCCN1CCC(c2noc3cc(F)ccc23)CC1 | 5.5 | 0.42 | 
COc1ccccc1OCCCN1CCC(c2noc3cc(F)ccc23)CC1 | 9.7 | 0.48 | 5.2
CC(=O)c1ccc(OCCCN2CCC(c3noc4cc(F)ccc34)CC2)c(C)c1 | 31.4 | 0.25 | 
COc1ccc(N)cc1OCCCN1CCC(c2noc3cc(F)ccc23)CC1 | 13 | 0.16 | 2
C=C(C)c1ccc(OCCCN2CCC(c3noc4cc(F)ccc34)CC2)c(OC)c1 | 25 | 0.55 | 20
COc1cc(C(C)=O)ccc1NCCCN1CCC(c2noc3cc(F)ccc23)CC1 | 9.3 | 0.26 | 18
COc1cc(C(N)=O)ccc1OCCCN1CCC(c2noc3cc(F)ccc23)CC1 | 22.7 | 1.6 | 0.9
COc1cc(C(C)=O)ccc1SCCCN1CCC(c2noc3cc(F)ccc23)CC1 | 13.6 | 2 | 41
COc1cc(C(C)=O)ccc1OCCCN1CCC(c2noc3cc(Cl)ccc23)CC1 | > 80 | 3.3 | 4.9
COc1cc(C(C)=O)ccc1OCCCCN1CCC(c2noc3cc(F)ccc23)CC1 | 7.5 | 0.68 | 8.5
COc1cc(C(C)=O)ccc1OCCCCN1CCC(c2noc3ccccc23)CC1 | 17 | 1.6 | 34
COc1cc(C(C)=O)ccc1OCCN1CCC(c2noc3ccccc23)CC1 |  | 7.4 | 26
COc1cc(/C(C)=N\N)ccc1OCCCN1CCC(c2noc3cc(F)ccc23)CC1 | 17.4 | 0.64 | 20
CSc1cc(C(C)=O)ccc1OCCCN1CCC(c2noc3cc(F)ccc23)CC1 |  | 20 | 170
COc1cc(C(C)=O)ccc1OCCN1CCC(c2noc3cc(F)ccc23)CC1 | > 80 | 5.3 | 67
COc1cc(/C(C)=N\O)ccc1OCCCN1CCC(c2noc3cc(F)ccc23)CC1 | > 80 | 1.1 | 0.7
COc1cc(C(C)=O)ccc1OCCCN1CCC(c2noc3ccccc23)CC1 | 20.8 | 0.67 | 3.5
CC(=O)c1ccc(OCCCN2CCC(c3noc4cc(F)ccc34)CC2)cc1C | 52.3 | 1.2 | 36
Fc1ccc2c(C3CCN(CCCOc4ccccc4)CC3)noc2c1 | 7.1 | 0.62 | 33
CCOc1cc(C(C)=O)ccc1OCCCN1CCC(c2noc3cc(F)ccc23)CC1 | 14.5 | 0.56 | 3.8
COc1cc2c(cc1OCCCN1CCC(c3noc4cc(F)ccc34)CC1)CCCC2=O | 25 | 2.3 | < 10
